Results taken from ChEMBL document CHEMBL1156462, “Seco-pregnane steroids target the subgenomic RNA of alphavirus-like RNA viruses” (Proc Natl Acad Sci U S A, 2007).
Calls of active or inactive are those of the source. The rule behind the calls is not given here.

What was measured:
[1] = tested on: Sindbis virus; assay: Reduction of Sindbis virus infection-induced mortality rate in newborn BALB/c mouse assessed as mouse survival at 100 mg/kg administered 1 hr before viral infection; assay type: functional, organism-based; design: dose 100 mg/kg
Outline: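 Newborn BALB/c mice (2–3 days old, ≈2 g), 11 per group, given 20 μl compound at 100 mg/kg BW 1 or 4 h before intracerebral inoculation with 20 μl medium containing 100 × LD₅₀ SINV. Survivors counted at 3, 4, 5, 6 and 7 days after inoculation.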

[2] = tested on: Tobacco mosaic virus; assay: Inhibition of TMV U1 multiplication in tobacco BY2 protoplast at 20 nM assessed as inhibition of local lesions on Chenopodium quinoa leaves by local lesion assay after 3 days postinfection; assay type: functional; conditions: U1, 72 h
Outline: (§1)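 TMV premixed with compound at a range of concentrations used to inoculate tobacco BY-2 protoplasts; virus multiplication then assayed by counting local lesions on the local lesion host Chenopodium quinoa.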

[3] = Cytotoxicity against hamster BHK21 cells; assay type: cell-based, Mesocricetus auratus, BHK-21
[4] = Selectivity index, ratio of CC50 for BHK21 cells to EC50 for Sindbis virus; assay type: toxicity, cell-based, BHK-21; conditions: hamster, read-out: Ratio CC50/EC50
Outline: (§2)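 SINV XJ-160 at 2 × 10⁵ pfu/ml was premixed with compound for 15 min. It was then adsorbed 1 h to BHK-21 cells, MOI 0.01, in quadruplicate. Cells were washed and kept in DMEM/5% FBS at 37°C. CC50 was 50% inhibition of uninfected BHK-21 proliferation. Index = CC50/EC50.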

[5] = tested on: Influenza A virus; assay: Antiviral activity against influenza A virus in Madin-Darby kidney cells assessed as inhibition of virus-induced cytopathogenicity; assay type: functional, organism-based
Outline: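 Influenza A virus was tested on Madin–Darby canine kidney cells seeded at 2 × 10⁵ per well 24 h before use. Infection used the dose causing 100% CPE at 3 dpi. Compound was premixed with virus at final 100–0 nM (8 levels). Uninfected and virus-only controls were included per plate. Read-out was 50% inhibition of cytopathogenicity.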

[6] = tested on: Reovirus sp.; assay: Antiviral activity against Reovirus in CIK cells assessed as inhibition of virus-induced cytopathogenicity; assay type: functional, organism-based
Outline: (§3)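 Cells seeded at 2 × 10⁵ per well 24 h before use (BHK-21 for GETV, H9 for HIV, CIK for Reovirus, 983A for adenovirus, Veto for measles virus). Infected at a dose giving 100% cytopathic effect at 3 dpi; virus premixed with compound at final 100, 50, 10, 3, 2, 1.5, 1, 0 nM. Infected and uninfected untreated controls on each plate.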

[7] = tested on: Tobacco mosaic virus; assay: Inhibition of TMV U1 multiplication in tobacco BY2 protoplast at 40 nM assessed as inhibition of local lesions on Chenopodium quinoa leaves by local lesion assay after 3 days postinfection; assay type: functional; conditions: U1, 72 h; outline: as §1
[8] = tested on: Tobacco mosaic virus; assay: Inhibition of TMV U1 multiplication in tobacco BY2 protoplast at 30 nM assessed as inhibition of local lesions on Chenopodium quinoa leaves by local lesion assay after 3 days postinfection; assay type: functional; conditions: U1, 72 h; outline: as §1
[9] = tested on: unidentified adenovirus; assay: Antiviral activity against adenovirus in 983A cells assessed as inhibition of virus-induced cytopathogenicity; assay type: functional, organism-based; outline: as §3
[10] = tested on: Tobacco mosaic virus; assay: Inhibition of TMV U1 multiplication in tobacco BY2 protoplast at 50 nM assessed as local lesion size on Chenopodium quinoa leaves by local lesion assay; assay type: functional
[11] = tested on: Sindbis virus; assay: Reduction of Sindbis virus infection-induced mortality rate in newborn BALB/c mouse assessed as survivors at 100 mg/kg administered 1 hr before infection after 7 days; assay type: functional
Outline: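 Newborn BALB/c mice, 2–3 days old, ≈2 g, received 20 μl compound at 100 mg/kg BW 1 or 4 h before intracerebral inoculation with 20 μl containing 100 × LD50 SINV. There were 11 mice per group, with survivors counted at 3, 4, 5, 6 and 7 days.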

[12] = tested on: Tobacco mosaic virus; assay: Inhibition of coat protein sgRNA accumulation in TMV U1 infected Nicotiana tabacum cv K326 plant leaves at 50 nM by Northern blot; assay type: functional, organism-based
Outline: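 N. tabacum cv. K326 leaves inoculated with TMV with or without 50 nM compound; inoculated and upper uninoculated leaves collected at 5 dpi. TRIzol total RNA probed with CP gene sequence by Northern blot, 28S rRNA as loading control.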

[13] = Selectivity index, ratio of CC50 for hamster BHK21 cells to EC50 for Sindbis virus XJ160; assay type: toxicity, cell-based, BHK-21; conditions: read-out: Ratio CC50/EC50; outline: as §2
[14] = tested on: Measles morbillivirus; assay: Antiviral activity against measles virus in Veto cells assessed as inhibition of virus-induced cytopathogenicity; assay type: functional, organism-based; outline: as §3
[15] = tested on: Sindbis virus; assay: Reduction of Sindbis virus infection-induced mortality rate in newborn BALB/c mouse assessed as long term survivors at 100 mg/kg; assay type: functional
Outline: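 Newborn BALB/c mice, 2–3 days old, ≈2 g, were inoculated intracerebrally with 20 μl medium holding 100 × LD50 SINV. Compound (20 μl, 5, 50 or 100 mg/kg BW) was mixed into the inoculum. There were 11 mice per group, counted at 3–7 days. Virus-alone and compound-alone controls were included.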

[16] = tested on: Tobacco mosaic virus; assay: Antiviral activity against TMV U1 infected Nicotiana tabacum cv K326 plant leaves assessed as inhibition of systemic virus infection; assay type: functional, organism-based
[17] = tested on: Japanese encephalitis virus; assay: Antiviral activity against Japanese encephalitis virus in C6 cells assessed as inhibition of virus-induced cytopathogenicity; assay type: functional, organism-based
[18] = tested on: Tobacco mosaic virus; assay: Inhibition of TMV U1 multiplication in tobacco BY2 protoplast at 30 nM assessed as local lesion size on Chenopodium quinoa leaves by local lesion assay; assay type: functional

CO[C@@H]1C[C@H](O[C@H]2CC[C@@]3(C)C(=CC[C@H]4C(=O)OC5CO[C@]6(C)OC=C(CC[C@@H]43)[C@H]56)C2)O[C@H](C)[C@H]1O[C@H]1C[C@H](O)[C@H](O[C@@H]2C[C@@H](OC)[C@H](O[C@@H]3O[C@H](CO)[C@@H](O[C@@H]4O[C@H](CO)[C@@H](O)[C@H](O)[C@H]4O)[C@H](O)[C@H]3O)[C@@H](C)O2)[C@@H](C)O1 (stereo partly drawn) [PANICULATUMOSIDE C]
Activity [1]: Toxic | inhibition at 0.02 µM [2]: 40% | CC50 [3]: 16.5 µM | selectivity ratio [4]: 11000 | EC50 [5]: > 20 µM | EC50 [6]: > 25 µM | inhibition at 0.04 µM [7]: 93% | inhibition at 0.03 µM [8]: 72% | EC50 [9]: > 25 µM | Activity [10]: 0 mm | Activity [11]: 100% | Activity [12]: Active | selectivity ratio [13]: 11000 | EC50 [14]: > 25 µM | Activity [15]: 100% | Activity [16]: Active | EC50 [17]: > 25 µM | Activity [18]: 1.1 mm
